Test results published in ChEMBL document CHEMBL3739387, “Discovery and SAR of Novel and Selective Inhibitors of Urokinase Plasminogen Activator (uPA) with an Imidazo[1,2-a]pyridine Scaffold” (J Med Chem, 2015).
The source made the active and inactive calls. No cut-off for these calls is given here.

What was measured:
[1] = target: T1, Urokinase-type plasminogen activator (Homo sapiens, UniProt P00749); test: Inhibition of human uPA using pyro-Glu-Gly-Arg-pNA as substrate assessed as para-nitroaniline release from substrate measured for 5 mins by spectrophotometric assay
[2] = target: T1, Urokinase-type plasminogen activator; test: Slow dissociating inhibition of human uPA using pyro-Glu-Gly-Arg-pNA as substrate assessed as para-nitroaniline release from substrate measured for 5 mins by spectrophotometry based enzyme kinetics assay
Coagulation factor X [3] = target: T2, Coagulation factor X (Homo sapiens, UniProt P00742); test: Inhibition of purified human factor 10a using Suc-Ile-Glu(yPip)-GlyArg-pNa-HCl as substrate at 100 uM measured for 5 mins by spectrophotometric assay
Method in brief: (§1)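 Purified human factor Xa, substrate Suc-Ile-Glu(γPip)-Gly-Arg-pNA (CS-11(32)) at 411 μM in assay. HEPES pH 8.2. Read at 405 nm for 5 min at 37 °C, duplicate wells.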

Prothrombin [4] = target: T3, Prothrombin (Homo sapiens, UniProt P00734); test: Inhibition of human plasma thrombin using pyroGlu-Pro-Arg-pNA-HCl as substrate at 100 uM measured for 5 mins by spectrophotometric assay; format: cell-free
Method in brief: (§2)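 Thrombin from human plasma with pyroGlu-Pro-Arg-pNA (CS-21(66), Km 400 μM) at 415 μM in assay. 50 mM HEPES pH 8.2. pNA release at 405 nm over 5 min at 37 °C, in duplicate.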

[5] = target: T1, Urokinase-type plasminogen activator; test: Tight binding inhibition of human uPA using pyro-Glu-Gly-Arg-pNA as substrate assessed as para-nitroaniline release from substrate measured for 5 mins by spectrophotometry based enzyme kinetics assay
Plasminogen [6] = target: T4, Plasminogen (Homo sapiens, UniProt P00747); test: Inhibition of human plasma plasmin using pyroGlu-Pro-Arg-pNA-HCl as substrate at 100 uM measured for 5 mins by spectrophotometric assay; format: cell-free
Method in brief: (§3)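 Plasmin purified from human plasma. Substrate pyroGlu-Pro-Arg-pNA (CS-21(66), Km 400 μM) at 400 μM in assay. HEPES pH 7.0, 37 °C, absorbance at 405 nm followed for 5 min, duplicates.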

[7] = target: T5, Tissue-type plasminogen activator (Homo sapiens, UniProt P00750); test: Inhibition of recombinant human tPA using H-D-Ile-Pro-L-Arg-pNA-2HCl as substrate at 100 uM measured for 5 mins by spectrophotometric assay
Target sequence in this assay (P00750 36-562 limits assumed): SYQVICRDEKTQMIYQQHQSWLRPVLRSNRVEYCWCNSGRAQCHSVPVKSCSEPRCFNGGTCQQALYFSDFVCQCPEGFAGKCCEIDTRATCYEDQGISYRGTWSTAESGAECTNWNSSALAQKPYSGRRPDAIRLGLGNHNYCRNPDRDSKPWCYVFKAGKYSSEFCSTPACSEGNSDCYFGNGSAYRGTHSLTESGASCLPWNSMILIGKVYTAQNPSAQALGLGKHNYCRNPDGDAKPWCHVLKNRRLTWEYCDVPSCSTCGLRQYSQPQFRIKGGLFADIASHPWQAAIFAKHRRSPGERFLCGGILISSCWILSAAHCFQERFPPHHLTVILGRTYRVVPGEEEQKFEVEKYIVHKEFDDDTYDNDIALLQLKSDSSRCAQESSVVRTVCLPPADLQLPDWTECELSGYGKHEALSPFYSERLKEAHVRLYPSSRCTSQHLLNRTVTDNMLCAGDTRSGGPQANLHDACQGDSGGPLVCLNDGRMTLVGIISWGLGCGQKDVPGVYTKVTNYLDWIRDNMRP

[8] = target: T6, Coagulation factor VII (Homo sapiens) (UniProt P08709); test: Inhibition of purified human factor 7a using MeSO2-Cha-Abu-Arg-pNA as substrate at 100 uM measured for 5 mins by spectrophotometric assay
T6 sequence (whole entry): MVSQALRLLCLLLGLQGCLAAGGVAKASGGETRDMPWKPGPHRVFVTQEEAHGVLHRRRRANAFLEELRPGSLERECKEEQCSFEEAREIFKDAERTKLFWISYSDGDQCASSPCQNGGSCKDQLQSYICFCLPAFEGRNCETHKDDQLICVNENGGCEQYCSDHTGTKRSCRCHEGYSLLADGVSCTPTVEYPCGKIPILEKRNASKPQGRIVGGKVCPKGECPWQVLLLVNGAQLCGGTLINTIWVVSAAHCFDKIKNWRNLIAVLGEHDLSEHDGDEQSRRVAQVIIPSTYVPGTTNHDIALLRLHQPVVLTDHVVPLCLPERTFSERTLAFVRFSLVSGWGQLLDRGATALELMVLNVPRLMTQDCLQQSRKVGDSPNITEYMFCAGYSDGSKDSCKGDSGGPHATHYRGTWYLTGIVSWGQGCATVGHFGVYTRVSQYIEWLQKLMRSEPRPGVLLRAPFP
Method in brief: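 Purified human plasma FVIIa with tissue factor (Innovin) present. MeSO2-Cha-Abu-Arg-pNA at 800 μM in assay. Buffer 50 mM HEPES pH 7.5, 100 mM NaCl, 5 mM CaCl2, 0.1% BSA.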

Plasma kallikrein [9] = target: T7, Plasma kallikrein (Homo sapiens, UniProt P03952); test: Inhibition of human plasma kallikrein using D-Pro-Phe-Arg-pNA-2HCl as substrate at 100 uM measured for 5 mins by spectrophotometric assay; format: cell-free
Method in brief: (§4)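 Human plasma kallikrein, chromogenic substrate CS-31(02) (Km 269 μM) at 269 μM in assay. 50 mM HEPES at pH 7.4. Absorbance at 405 nm over 5 min at 37 °C, duplicates.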

Bos taurus = species on record: Bos taurus; test: Inhibition of bovine pancreatic trypsin using Na-benzoyl-D,L-Arg-pNA-HCl as substrate at 100 uM measured for 5 mins by spectrophotometric assay
[10] = target: T1, Urokinase-type plasminogen activator; test: Reversible inhibition of human uPA using pyro-Glu-Gly-Arg-pNA as substrate assessed as para-nitroaniline release from substrate measured for 5 mins by spectrophotometry based enzyme kinetics assay
[11] = Inhibition of bovine pancreatic trypsin using Nalpha-benzoyl-D,L-Arg-pNA-HCl as substrate measured for 5 mins by spectrophotometric assay; set-up: species or system Bos taurus
[12] = target: T5, Tissue-type plasminogen activator; test: Inhibition of recombinant human tPA using H-D-Ile-Pro-L-Arg-pNA-2HCl as substrate measured for 5 mins by spectrophotometric assay
Target sequence in this assay (P00750 whole entry): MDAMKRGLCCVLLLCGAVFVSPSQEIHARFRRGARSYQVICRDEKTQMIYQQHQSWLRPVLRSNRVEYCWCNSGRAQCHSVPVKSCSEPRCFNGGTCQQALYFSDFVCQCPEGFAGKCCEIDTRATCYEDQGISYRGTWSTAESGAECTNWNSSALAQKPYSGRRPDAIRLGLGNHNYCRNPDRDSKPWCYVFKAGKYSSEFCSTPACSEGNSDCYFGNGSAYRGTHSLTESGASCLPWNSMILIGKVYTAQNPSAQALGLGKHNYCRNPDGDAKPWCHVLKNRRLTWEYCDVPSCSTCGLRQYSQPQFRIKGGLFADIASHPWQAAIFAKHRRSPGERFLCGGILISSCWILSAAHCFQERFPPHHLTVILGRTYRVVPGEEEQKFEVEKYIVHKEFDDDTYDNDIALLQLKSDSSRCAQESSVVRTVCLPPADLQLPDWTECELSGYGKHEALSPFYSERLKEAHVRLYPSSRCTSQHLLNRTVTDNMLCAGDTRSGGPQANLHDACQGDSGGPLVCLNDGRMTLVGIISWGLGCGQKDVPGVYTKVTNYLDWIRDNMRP

Plasma kallikrein [13] = target: T7, Plasma kallikrein; test: Inhibition of human plasma kallikrein using D-Pro-Phe-Arg-pNA-2HCl as substrate measured for 5 mins by spectrophotometric assay; format: cell-free; method in brief: as §4
Coagulation factor X [14] = target: T2, Coagulation factor X; test: Inhibition of purified human factor 10a using Suc-Ile-Glu(gammaPip)-GlyArg-pNa-HCl as substrate measured for 5 mins by spectrophotometric assay; method in brief: as §1
Prothrombin [15] = target: T3, Prothrombin; test: Inhibition of human plasma thrombin using pyroGlu-Pro-Arg-pNA-HCl as substrate measured for 5 mins by spectrophotometric assay; format: cell-free; method in brief: as §2
Plasminogen [16] = target: T4, Plasminogen; test: Inhibition of human plasma plasmin using pyroGlu-Pro-Arg-pNA-HCl as substrate measured for 5 mins by spectrophotometric assay; format: cell-free; method in brief: as §3
[17] = target: T1, Urokinase-type plasminogen activator; test: Inhibition of human uPA

T4 sequence (P00747 97-580 limits assumed): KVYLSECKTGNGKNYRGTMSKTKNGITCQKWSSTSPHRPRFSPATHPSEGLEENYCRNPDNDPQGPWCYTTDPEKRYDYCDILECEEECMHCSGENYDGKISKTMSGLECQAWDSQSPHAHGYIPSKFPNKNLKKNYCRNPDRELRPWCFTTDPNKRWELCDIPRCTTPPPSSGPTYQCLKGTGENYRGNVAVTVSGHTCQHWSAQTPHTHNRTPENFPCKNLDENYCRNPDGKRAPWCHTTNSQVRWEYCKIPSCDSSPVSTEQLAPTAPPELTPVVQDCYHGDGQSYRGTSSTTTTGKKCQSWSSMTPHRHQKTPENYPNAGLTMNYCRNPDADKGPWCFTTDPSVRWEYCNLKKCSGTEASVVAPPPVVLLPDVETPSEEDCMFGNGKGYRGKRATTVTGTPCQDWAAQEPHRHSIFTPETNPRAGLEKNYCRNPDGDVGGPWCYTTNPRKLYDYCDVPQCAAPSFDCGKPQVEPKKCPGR
T4 sequence (P00747 581-810 limits assumed): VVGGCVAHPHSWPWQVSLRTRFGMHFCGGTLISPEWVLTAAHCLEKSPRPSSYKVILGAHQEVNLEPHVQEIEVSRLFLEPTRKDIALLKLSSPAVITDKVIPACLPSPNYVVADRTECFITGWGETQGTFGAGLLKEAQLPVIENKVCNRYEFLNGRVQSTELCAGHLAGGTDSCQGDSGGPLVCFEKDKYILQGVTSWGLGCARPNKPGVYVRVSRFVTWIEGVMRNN
T2 sequence (P00742 41-179 limits assumed): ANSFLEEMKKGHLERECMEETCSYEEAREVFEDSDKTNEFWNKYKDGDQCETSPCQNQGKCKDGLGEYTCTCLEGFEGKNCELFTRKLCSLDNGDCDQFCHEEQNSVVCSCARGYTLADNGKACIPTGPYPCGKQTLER
T2 sequence (P00742 235-488 limits assumed): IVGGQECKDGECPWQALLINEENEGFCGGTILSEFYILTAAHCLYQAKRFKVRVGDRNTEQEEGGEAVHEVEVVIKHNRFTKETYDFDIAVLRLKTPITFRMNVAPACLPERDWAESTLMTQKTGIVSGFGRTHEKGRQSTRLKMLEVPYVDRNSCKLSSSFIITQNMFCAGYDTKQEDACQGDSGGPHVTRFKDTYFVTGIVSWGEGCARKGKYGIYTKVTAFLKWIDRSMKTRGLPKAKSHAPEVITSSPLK
T7 sequence (P03952 20-390 limits assumed): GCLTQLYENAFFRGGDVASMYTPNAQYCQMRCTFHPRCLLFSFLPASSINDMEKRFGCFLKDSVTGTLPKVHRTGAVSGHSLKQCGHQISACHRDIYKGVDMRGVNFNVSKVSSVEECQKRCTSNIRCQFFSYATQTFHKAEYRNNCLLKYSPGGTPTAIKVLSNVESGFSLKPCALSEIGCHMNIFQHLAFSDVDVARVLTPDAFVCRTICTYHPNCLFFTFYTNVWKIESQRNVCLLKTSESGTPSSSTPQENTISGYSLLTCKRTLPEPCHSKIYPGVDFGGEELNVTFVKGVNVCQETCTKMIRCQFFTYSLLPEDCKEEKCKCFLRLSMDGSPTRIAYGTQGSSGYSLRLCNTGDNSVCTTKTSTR
T7 sequence (P03952 391-638 limits assumed): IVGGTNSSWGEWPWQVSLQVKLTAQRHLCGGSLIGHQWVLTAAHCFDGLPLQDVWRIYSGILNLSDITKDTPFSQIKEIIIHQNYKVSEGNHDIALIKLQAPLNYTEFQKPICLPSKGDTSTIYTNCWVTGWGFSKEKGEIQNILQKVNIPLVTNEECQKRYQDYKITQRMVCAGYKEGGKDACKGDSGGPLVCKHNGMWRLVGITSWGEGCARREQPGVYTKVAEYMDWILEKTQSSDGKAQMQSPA

N=C(N)Nc1ccc(CNc2c(-c3ccc(F)cc3)nc3ccccn23)cc1
IC50 [1]: 125 µM

CN1CCN(CCNC(=O)c2ccn3c(NCc4ccc(NC(=N)N)cc4)cnc3c2)CC1
inhibition [2]: Active | inhibition (Coagulation factor X [3]): 12.2% | inhibition (Prothrombin [4]): 6.6% | inhibition [5]: Active | inhibition (Plasminogen [6]): 0% | inhibition [7]: 2.8% | inhibition [8]: 2% | IC50 [1]: 0.404 µM | inhibition (Plasma kallikrein [9]): 0% | inhibition (Bos taurus): 32% | inhibition [10]: Active

N=C(N)NCCCCNc1cnc2ccccn12
IC50 [1]: 200 µM

Cc1ccc2nc(-c3cccnc3)c(NCc3ccc(NC(=N)N)cc3)n2c1
IC50 [1]: 23.9 µM

N=C(N)Nc1ccc(CNc2cnc3cc(C(=O)NCc4ccc(F)cc4)ccn23)cc1
inhibition [2]: Active | inhibition (Coagulation factor X [3]): 45.7% | inhibition (Prothrombin [4]): 19.5% | inhibition [5]: Active | inhibition (Plasminogen [6]): 8.3% | inhibition [7]: 11.9% | inhibition [8]: 4.2% | IC50 [1]: 0.254 µM | inhibition (Plasma kallikrein [9]): 0% | inhibition (Bos taurus): 43.2% | inhibition [10]: Active

CCCCNC(=O)c1ccc2nc(-c3cccnc3)c(NCc3ccc(NC(=N)N)cc3)n2c1
IC50 [1]: 60.8 µM

N=C(N)Nc1ccc(CNc2c(-c3cccnc3)nc3ccc(C(F)(F)F)cn23)cc1
IC50 [1]: 200 µM

N=C(N)Nc1ccc(CNc2cnc3ccccn23)cc1
inhibition (Coagulation factor X [3]): 42% | IC50 [11]: 115 µM | inhibition (Prothrombin [4]): 23% | inhibition (Plasminogen [6]): 29.8% | inhibition [7]: 33.6% | inhibition [8]: 2.5% | IC50 [1]: 9.04 µM | inhibition (Plasma kallikrein [9]): 39.4%

CCOC(=O)c1ccc(OC(=O)CCCCCNC(=N)N)cc1 [GABEXATE]
IC50 [12]: 15.4 µM | IC50 (Plasma kallikrein [13]): 1.35 µM | IC50 [11]: 7.12 µM | IC50 (Coagulation factor X [14]): 4.61 µM | IC50 (Prothrombin [15]): 0.687 µM | IC50 [1]: 0.431 µM | IC50 (Plasminogen [16]): 1.55 µM

NC[C@H]1CC[C@H](Nc2cnc3ccccn23)CC1
IC50 [1]: 500 µM

N=C(N)Nc1ccc(CNc2cnc3cc(C(=O)NCCO)ccn23)cc1
inhibition [2]: Active | inhibition (Prothrombin [4]): 4.7% | inhibition [5]: Active | inhibition (Plasminogen [6]): 15.6% | inhibition [7]: 0% | IC50 (Coagulation factor X [14]): 51.6 µM | inhibition [8]: 5% | IC50 [1]: 0.366 µM | inhibition (Plasma kallikrein [9]): 0% | inhibition (Bos taurus): 43.3% | inhibition [10]: Active

N=C(N)Nc1ccc(CNc2c(-c3cccc(F)c3)nc3ccccn23)cc1
IC50 [1]: 100 µM

N=C(N)Nc1ccc(CNc2c(C3CCNCC3)nc3ccccn23)cc1
IC50 [1]: 250 µM

CCCCNC(=O)c1ccn2c(NCc3ccc(NC(=N)N)cc3)c(-c3cccnc3)nc2c1
IC50 [1]: 6.89 µM

N=C(N)Nc1ccc(CNc2c(Cc3cccc(Cl)c3)nc3ccccn23)cc1
IC50 [1]: 18 µM

N=C(N)NC(=O)c1nc(Cl)c(N)nc1N [AMILORIDE]
inhibition (Coagulation factor X [3]): 3.5% | IC50 [11]: 31.8 µM | inhibition (Prothrombin [4]): 5.2% | inhibition (Plasminogen [6]): 0% | inhibition [7]: 1% | inhibition [8]: 7.4% | inhibition (Plasma kallikrein [9]): 0%

NCCOc1c(Cl)cc(Nc2cnc3ccccn23)cc1Cl
IC50 [1]: 500 µM

N=C(N)Nc1ccc(CCNc2c(-c3cccc(Cl)c3)nc3cnccn23)cc1
IC50 [1]: 53.8 µM

N=C(N)Nc1ccc(CCNc2cnc3ccccn23)cc1
IC50 [1]: 19.4 µM

N=C(N)Nc1ccc(CNc2cnc3cc(C(=O)NC4CCCC4)ccn23)cc1
inhibition [2]: Active | inhibition (Coagulation factor X [3]): 47.8% | inhibition (Prothrombin [4]): 17.8% | inhibition [5]: Active | inhibition (Plasminogen [6]): 0% | inhibition [7]: 11.2% | inhibition [8]: 4% | IC50 [1]: 0.174 µM | inhibition (Plasma kallikrein [9]): 0% | inhibition (Bos taurus): 37.1% | inhibition [10]: Active

COC(=O)c1ccn2c(NCc3ccc(NC(=N)N)cc3)c(-c3cccnc3)nc2c1
IC50 [1]: 15 µM

CCc1ccc(-c2nc3ccccn3c2NCc2ccc(NC(=N)N)cc2)cc1
IC50 [1]: 63.9 µM

N=C(N)Nc1ccc(CNc2c(-c3cc(Cl)cc(Cl)c3)nc3ccccn23)cc1
IC50 [1]: 99.2 µM

NCCOc1ccc(Nc2cnc3ccccn23)cc1
IC50 [1]: > 1000 µM

N=C(N)Nc1ccc(CNc2c(CN)nc3ccccn23)cc1
IC50 [1]: 9.3 µM

N=C(N)Nc1ccc(CNc2cnc3cc(C(=O)NC4CC4)ccn23)cc1
inhibition [2]: Active | inhibition (Coagulation factor X [3]): 45.4% | inhibition (Prothrombin [4]): 8% | inhibition [5]: Active | inhibition (Plasminogen [6]): 3.3% | inhibition [7]: 0% | inhibition [8]: 2.6% | IC50 [1]: 0.184 µM | inhibition (Plasma kallikrein [9]): 0% | inhibition (Bos taurus): 46% | inhibition [10]: Active

N=C(N)Nc1ccccc1
inhibition (Coagulation factor X [3]): 0% | inhibition (Prothrombin [4]): 0% | inhibition (Plasminogen [6]): 0% | inhibition [7]: 0% | inhibition [8]: 0% | inhibition (Plasma kallikrein [9]): 0% | inhibition (Bos taurus): 38.8%

CCc1nc2ccccn2c1NCc1ccc(NC(=N)N)cc1
IC50 [1]: 48.5 µM

N=C(N)Nc1ccc(CNc2c(-c3ccccc3)nc3ccccn23)cc1
IC50 [1]: 30.1 µM

NCc1ccc(Nc2cnc3ccccn23)cc1
IC50 [1]: > 500 µM

N=C(N)Nc1ccc(CNc2c(-c3cccnc3)nc3cc(C(=O)O)ccn23)cc1
IC50 [1]: 26.9 µM

Clc1ccc(OCCNc2cnc3ccccn23)c(Cl)c1
IC50 [1]: 250 µM

N=C(N)c1ccc(CNC(=O)[C@H](CO)NC(=O)[C@@H](CO)NS(=O)(=O)Cc2ccccc2)cc1
Ki [17]: 0.02 µM

N=C(N)Nc1ccc(CNc2c(-c3cccnc3)nc3ccccn23)cc1
inhibition (Coagulation factor X [3]): 24.6% | inhibition (Prothrombin [4]): 6.6% | inhibition (Plasminogen [6]): 0% | inhibition [7]: 9.4% | inhibition [8]: 0% | IC50 [1]: 250 µM | inhibition (Plasma kallikrein [9]): 0% | inhibition (Bos taurus): 3.3%

N=C(N)c1ccc(/C=C2/N=C(c3ccccc3)OC2=O)cc1
IC50 [12]: 68.5 µM | IC50 (Plasma kallikrein [13]): 1.34 µM | IC50 [11]: 3.18 µM | IC50 (Coagulation factor X [14]): 6.47 µM | IC50 (Prothrombin [15]): 56.1 µM | inhibition [8]: 0% | IC50 [1]: 8.67 µM | IC50 (Plasminogen [16]): 0.34 µM

N=C(N)Nc1ccc(CNc2c(-c3cccnc3)nc3ccc(F)cn23)cc1
IC50 [1]: 57.6 µM

CCc1nc2ccccn2c1NCCc1ccc(NC(=N)N)cc1
IC50 [1]: 150 µM

Cc1cccn2c(NCc3ccc(NC(=N)N)cc3)c(-c3cccnc3)nc12
IC50 [1]: 27.4 µM

N=C(N)Nc1ccc(CNc2c(-c3cccnc3)nc3ccc(C(N)=O)cn23)cc1
IC50 [1]: 27.3 µM

N=C(N)Nc1ccc(CNc2c(Cc3ccccc3)nc3ccccn23)cc1
IC50 [1]: 30.2 µM
